Measured values published in ChEMBL document CHEMBL2029215, “Synthesis, reactive oxygen species generation and copper-mediated nuclease activity profiles of 2-aryl-3-amino-1,4-naphthoquinones” (Bioorg Med Chem Lett, 2012).
Active and inactive are the calls of the source. The calls are words filed in the database; no cut-off is given here.

Test system: not listed separately
Test: Hydrogen peroxide release activity in potassium phosphate buffer at pH 7.4 after 60 mins by […] based colorimetric assay
Format: physicochemical
Details: pH 7.4, 1 h
Procedure, shortened: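 Compound incubated in pH 7.4 buffer for 1 h. H2O2 then estimated with a xylenol orange-based colorimetric method.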

Row | SMILES | Activity
1 | O=C1C(NCc2ccccc2)=C(c2ccccc2)C(=O)c2ccccc21 | < 2 µM
2 | NC1=C(c2ccccc2)C(=O)c2ccccc2C1=O | < 2 µM
3 | O=C1C(Nc2ccc([N+](=O)[O-])cc2)=C(c2ccccc2)C(=O)c2ccccc21 | < 2 µM
4 | C=CCNC1=C(c2ccccc2)C(=O)c2ccccc2C1=O | < 2 µM
5 | COc1ccc(C2=C(N3CCCC3)C(=O)c3ccccc3C2=O)cc1 | Active
6 | CN1CCCC1 [N-METHYL PYRROLIDINE (NMP)] | Not Active
7 | O=C1C(Nc2ccccc2)=C(c2ccccc2)C(=O)c2ccccc21 | < 2 µM
8 | COc1ccccc1C1=C(N2CCCC2)C(=O)c2ccccc2C1=O | Active
9 | O=C1C(NCc2ccc(Cl)cc2)=C(c2ccccc2)C(=O)c2ccccc21 | < 2 µM
10 | O=C1C(c2ccc(F)cc2)=C(N2CCCC2)C(=O)c2ccccc21 | Active
11 | CCCCNC1=C(c2ccccc2)C(=O)c2ccccc2C1=O | < 2 µM
12 | COc1ccc(NC2=C(c3ccccc3)C(=O)c3ccccc3C2=O)cc1 | < 2 µM
13 | CN(C)CCNC1=C(c2ccccc2)C(=O)c2ccccc2C1=O | < 2 µM
14 | COc1ccc(CNC2=C(c3ccccc3)C(=O)c3ccccc3C2=O)cc1 | < 2 µM
15 | CCCNC1=C(c2ccccc2)C(=O)c2ccccc2C1=O | < 2 µM
16 | C1CCNC1 [PYRROLIDINE] | Not Active

Test system: not listed separately
Test: Hydrogen peroxide release activity in potassium phosphate buffer at pH 7.4 after 60 mins by […] based colorimetric assay in presence of catalase
Format: physicochemical
Details: pH 7.4, 1 h
Procedure, shortened: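 Compound incubated at pH 7.4 for 1 h. Reaction mixture then treated with catalase before the xylenol orange colorimetric read-out for H2O2.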

Row | SMILES | Activity
17 | COc1ccc(C2=C(N3CCCC3)C(=O)c3ccccc3C2=O)cc1 | Active
18 | COc1ccccc1C1=C(N2CCCC2)C(=O)c2ccccc2C1=O | Active
19 | O=C1C(c2ccc(F)cc2)=C(N2CCCC2)C(=O)c2ccccc21 | Active
20 | O=C1C(c2ccccc2)=C(N2CCCC2)C(=O)c2ccccc21 | Active

Test system: not listed separately
Test: Superoxide release activity in potassium phosphate buffer at pH 7.4 and 25 uM after 30 mins by […]
Details: not given
Procedure, shortened: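 Compound incubated in pH 7.4 buffer. Superoxide detected by luminol-based chemiluminescence.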

Row | SMILES | Activity
21 | CN1CCCC1 [N-METHYL PYRROLIDINE (NMP)] | inactive
22 | O=C1C(c2ccccc2)=C(N2CCCC2)C(=O)c2ccccc21 | Active
23 | C1CCNC1 [PYRROLIDINE] | inactive

Test system: not listed separately
Test: Superoxide release activity in potassium phosphate buffer at pH 7.4 and 25 uM after 30 mins by […] in presence of superoxide dismutase
Details: not given
Procedure, shortened: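 Compound incubated in pH 7.4 buffer with superoxide dismutase present. Superoxide read by luminol-based chemiluminescence.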

Row | SMILES | Activity
24 | O=C1C(c2ccccc2)=C(N2CCCC2)C(=O)c2ccccc21 | Active

Test system: Nucleic Acid
Test: Induction of DNA damage in Escherichia coli pBR322 assessed as supercoiled DNA cleavage at 25 uM after 24 hrs by agarose gel electrophoresis
Format: nucleic-acid assay
Details: not given
Procedure, shortened: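 Compound at 25 µM without Cu(II) and with no added reducing agent, incubated with supercoiled pBR322 plasmid DNA. Damage assessed as cleavage of supercoiled form on gel.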

Row | SMILES | Activity
25 | O=C1C(c2ccccc2)=C(N2CCCCC2)C(=O)c2ccccc21 | inactive
26 | O=C1C(NCc2ccccc2)=C(c2ccccc2)C(=O)c2ccccc21 | inactive
27 | COc1ccc(C2=C(N3CCCC3)C(=O)c3ccccc3C2=O)cc1 | inactive
28 | O=C1C(Nc2ccccc2)=C(c2ccccc2)C(=O)c2ccccc21 | inactive
29 | COc1ccccc1C1=C(N2CCCC2)C(=O)c2ccccc2C1=O | inactive
30 | O=C1C(c2ccc(F)cc2)=C(N2CCCC2)C(=O)c2ccccc21 | inactive
31 | O=C1C(c2ccccc2)=C(N2CCCC2)C(=O)c2ccccc21 | inactive
32 | CCCNC1=C(c2ccccc2)C(=O)c2ccccc2C1=O | inactive

Test system: Nucleic Acid
Test: Induction of DNA damage in Escherichia coli pBR322 assessed as supercoiled DNA cleavage at 25 uM after 24 hrs by agarose gel electrophoresis in presence of Cu2+
Format: nucleic-acid assay
Details: not given
Procedure, shortened: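 Compound with Cu(II) at 1:1, no added reducing agent. Mixture holds 100 ng form I pBR322 in 10 mM MOPS, pH 7.4, incubated 37 °C for 24 h. Supercoiled-to-nicked (form II) cleavage read on gel against a DNA-only lane.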

Row | SMILES | Activity
33 | O=C1C(c2ccccc2)=C(N2CCCCC2)C(=O)c2ccccc21 | Active
34 | O=C1C(NCc2ccccc2)=C(c2ccccc2)C(=O)c2ccccc21 | Active
35 | COc1ccc(C2=C(N3CCCC3)C(=O)c3ccccc3C2=O)cc1 | Active
36 | O=C1C(Nc2ccccc2)=C(c2ccccc2)C(=O)c2ccccc21 | Active
37 | COc1ccccc1C1=C(N2CCCC2)C(=O)c2ccccc2C1=O | Active
38 | O=C1C(c2ccc(F)cc2)=C(N2CCCC2)C(=O)c2ccccc21 | Active
39 | O=C1C(c2ccccc2)=C(N2CCCC2)C(=O)c2ccccc21 | Active
40 | CCCNC1=C(c2ccccc2)C(=O)c2ccccc2C1=O | Active

Test system: Nucleic Acid
Test: Induction of DNA damage in Escherichia coli pBR322 assessed as supercoiled DNA cleavage at 1 uM after 24 hrs by agarose gel electrophoresis in presence of Cu2+
Format: nucleic-acid assay
Details: not given
Procedure, shortened: (§1)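 Concentration course of 1–10 µM compound with an equimolar amount of Cu(II). Mixture holds 100 ng supercoiled pBR322 plasmid (form I) in 10 mM MOPS, pH 7.4, incubated 37 °C for 24 h. Cleavage to nicked form II read on gel against a DNA-only lane.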

Row | SMILES | Activity
41 | O=C1C(c2ccccc2)=C(N2CCCC2)C(=O)c2ccccc21 | Active

Test system: Nucleic Acid
Test: Induction of DNA damage in Escherichia coli pBR322 assessed as supercoiled DNA cleavage at 10 uM after 24 hrs by agarose gel electrophoresis in presence of Cu2+
Format: nucleic-acid assay
Details: not given
Procedure, shortened: as §1

Row | SMILES | Activity
42 | O=C1C(c2ccccc2)=C(N2CCCC2)C(=O)c2ccccc21 | Active
